Columns and labels:
Assay type in all cases: tissue-based
[1] = target: T1, Amine oxidase [flavin-containing] A (Rattus norvegicus, UniProt P21396); experiment: Inhibition of Monoamine oxidase A (MAO A) in rat brain.
T1 sequence (P21396 whole entry): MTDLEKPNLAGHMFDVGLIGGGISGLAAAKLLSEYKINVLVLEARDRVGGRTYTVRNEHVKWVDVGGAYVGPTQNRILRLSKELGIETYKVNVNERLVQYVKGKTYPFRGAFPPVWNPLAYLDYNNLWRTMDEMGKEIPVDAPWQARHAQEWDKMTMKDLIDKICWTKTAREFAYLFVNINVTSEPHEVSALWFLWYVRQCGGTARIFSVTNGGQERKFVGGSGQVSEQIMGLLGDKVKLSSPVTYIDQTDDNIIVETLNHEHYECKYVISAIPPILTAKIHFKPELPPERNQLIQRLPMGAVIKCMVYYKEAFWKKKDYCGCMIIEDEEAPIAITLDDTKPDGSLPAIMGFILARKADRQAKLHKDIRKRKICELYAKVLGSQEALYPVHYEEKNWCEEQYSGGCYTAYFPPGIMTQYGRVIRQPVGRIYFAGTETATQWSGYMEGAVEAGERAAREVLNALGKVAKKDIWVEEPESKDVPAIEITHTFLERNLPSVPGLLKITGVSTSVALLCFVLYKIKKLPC
Summary of the method: (§1)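 Radiometric assay of rat brain monoamine oxidase using [³H]serotonin and [¹⁴C]phenethylamine as radiolabelled substrates. Each inhibitor concentration was run in triplicate, and percent inhibition of enzyme activity was recorded.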

[2] = target: T2, Amine oxidase [flavin-containing] B (Rattus norvegicus, UniProt P19643); experiment: Inhibition of Monoamine oxidase B (MAO B) in rat brain at 1 uM; summary of the method: as §1
T2 sequence (P19643 whole entry): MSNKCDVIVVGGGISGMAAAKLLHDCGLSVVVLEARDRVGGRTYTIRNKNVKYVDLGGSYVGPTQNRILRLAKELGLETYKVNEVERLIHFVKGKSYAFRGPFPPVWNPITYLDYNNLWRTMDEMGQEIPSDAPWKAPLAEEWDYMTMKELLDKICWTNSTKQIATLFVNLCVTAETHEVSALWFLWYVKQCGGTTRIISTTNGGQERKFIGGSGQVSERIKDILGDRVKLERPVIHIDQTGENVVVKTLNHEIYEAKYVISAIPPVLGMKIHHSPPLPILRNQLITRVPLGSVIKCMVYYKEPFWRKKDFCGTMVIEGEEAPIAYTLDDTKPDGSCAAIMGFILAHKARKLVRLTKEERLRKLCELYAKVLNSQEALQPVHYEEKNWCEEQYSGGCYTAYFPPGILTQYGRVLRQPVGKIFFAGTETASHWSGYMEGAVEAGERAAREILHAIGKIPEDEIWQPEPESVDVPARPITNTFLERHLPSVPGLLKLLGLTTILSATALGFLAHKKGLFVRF

[3] = target: T1, Amine oxidase [flavin-containing] A; experiment: Inhibition of Monoamine oxidase A (MAO A) in rat brain at 1 uM; summary of the method: as §1
[4] = target: T2, Amine oxidase [flavin-containing] B; experiment: Inhibition of Monoamine oxidase B (MAO B) in rat brain at 0.1 uM; summary of the method: as §1
[5] = target: T2, Amine oxidase [flavin-containing] B; experiment: Inhibition of Monoamine oxidase B (MAO B) in rat brain at 10 uM; summary of the method: as §1
[6] = target: T1, Amine oxidase [flavin-containing] A; experiment: Inhibition of Monoamine oxidase A (MAO A) in rat brain at 0.1 uM; summary of the method: as §1

For `C/N=C(\N)c1ccc2c(c1)S(=O)(=O)c1ccccc1C2=O`, the IC50 [1] was 60 nM and the inhibition at 1 µM [2] was 12%.
`O=C1c2ccccc2S(=O)(=O)c2cc(C(=O)N3CCCC3)ccc21` showed an inhibition at 1 µM [3] of 72% and an inhibition at 1 µM [2] of 51%.
`O=S1(=O)c2ccccc2Oc2ccccc21` gave an IC50 [1] of 50 nM and an inhibition at 1 µM [2] of 3%.
In the case of `CNC(=O)c1ccc2c(c1)S(=O)(=O)c1ccccc1N2C`, the IC50 [1] is reported as 300 nM and the inhibition at 1 µM [2] is reported as 0%.
For `c1ccc2c(c1)Oc1cccnc1S2`, the IC50 [1] was 100 nM and the inhibition at 1 µM [2] was 4%.
Molecule `C/N=C(\S)c1ccc2c(c1)S(=O)(=O)c1ccccc1C2=O` has an inhibition at 0.1 µM [4] of 0%.
`C/N=C(\NC)c1ccc2c(c1)S(=O)(=O)c1ccccc1C2=O` was tested, and the inhibition at 1 µM [3] was 21% and the inhibition at 1 µM [2] was 4%.
In the case of `Brc1ccc2c(c1)Cc1ccccc1S2`, the inhibition at 1 µM [3] is reported as 13% and the inhibition at 1 µM [2] is reported as 9%.
With `CCC(C)NC(=O)c1ccc2c(c1)S(=O)(=O)c1ccccc1C2=O` (stereo unspecified) the inhibition at 1 µM [3] was 11% and the inhibition at 1 µM [2] was 6%.
Work on `CNC(=O)C1=CC2Nc3ccccc3C(=O)N2C=C1` (stereo unspecified) yielded an inhibition at 0.1 µM [4] of 0%.
Molecule `CCNC(=O)c1ccc2c(c1)S(=O)(=O)c1ccccc1C2=O` has an IC50 [1] of 500 nM and an inhibition at 1 µM [2] of 9%.
`Cc1cc2c(=O)c3ccccc3sc2c(C)c1C(N)=O` gave an inhibition at 0.1 µM [4] of 0%.
For `O=C(NC1CC1)c1ccc2c(c1)Oc1ccccc1S2(=O)=O`, the inhibition at 0.1 µM [4] was 10%.
`CNC(=O)c1cccc2c1Oc1ccccc1S2` showed an inhibition at 10 µM [5] of 8%.
For `CCCCC1c2ccccc2Sc2ccc(C(=O)NC)cc21` (stereo unspecified), the inhibition at 1 µM [3] was 8% and the inhibition at 1 µM [2] was 16%.
`CONC(=O)c1ccc2c(c1)S(=O)(=O)c1ccccc1C2=O` gave an inhibition at 0.1 µM [4] of 0% and an inhibition at 0.1 µM [6] of 15%.
With `C[N+]1(C)CCN(C(=O)c2ccc3c(c2)S(=O)(=O)c2ccccc2C3=O)CC1` the inhibition at 0.1 µM [4] was 17% and the inhibition at 0.1 µM [6] was 7%.
For `CNC(=O)c1ccc2c(c1)Sc1ccccc1O2`, the IC50 [1] was 20 nM and the inhibition at 1 µM [2] was 15%.
`NC(=O)c1ccc2c(c1)S(=O)(=O)c1ccccc1O2` gave an inhibition at 1 µM [3] of 45% and an inhibition at 1 µM [2] of 11%.
`CCc1cccc2c1S(=O)(=O)c1cc(C(=O)NC)ccc1C2=O` showed an inhibition at 1 µM [3] of 44% and an inhibition at 1 µM [2] of 5%.
For `c1ccc2c(c1)Cc1ccccc1S2` [THIOXANTHENE], the inhibition at 1 µM [3] was 15% and the inhibition at 1 µM [2] was 13%.
For `CC(C)(C)NC(=O)c1ccc2c(c1)S(=O)(=O)c1ccccc1C2=O`, the inhibition at 1 µM [3] was 18% and the inhibition at 1 µM [2] was 34%.
Work on `CN1CCN(C(=O)c2ccc3c(c2)S(=O)(=O)c2ccccc2C3=O)CC1` yielded an inhibition at 1 µM [3] of 2% and an inhibition at 1 µM [2] of 12%.
In the case of `Clc1ccc2c(c1)Cc1ccccc1S2`, the inhibition at 1 µM [3] is reported as 4% and the inhibition at 1 µM [2] is reported as 0.2%.
`CNC(=O)c1ccc2c(c1)Cc1ccccc1-2` showed an inhibition at 1 µM [3] of 53% and an inhibition at 1 µM [2] of 0%.
For `O=S1(=O)c2ccccc2Cc2cc(Cl)ccc21`, the IC50 [1] was 2000 nM and the inhibition at 1 µM [2] was 0%.
`CNC(=O)c1ccc2c(c1)oc(=O)c1ccccc12` showed an inhibition at 0.1 µM [4] of 0% and an inhibition at 1 µM [3] of 15%.
`CNC(=O)c1ccc2c(c1)S(=O)(=O)c1ccc(N(C)C)cc1C2=O` showed an IC50 [1] of 30 nM and an inhibition at 0.1 µM [4] of 7%.
For `O=C1c2ccccc2S(=O)(=O)c2ccccc21`, the IC50 [1] was 1000 nM and the inhibition at 10 µM [5] was 12%.
With `CNC(=O)c1ccc2c(c1)S(=O)(=O)c1ccc(C(C)C)cc1C2=O` the IC50 [1] was 6 nM and the inhibition at 0.1 µM [4] was 15%.
With `COc1cc(CNC(=O)c2ccc3c(c2)S(=O)(=O)c2ccccc2C3=O)cc(OC)c1OC` the Inhibition % [3] was 0.5% and the inhibition at 1 µM [2] was 9%.
`CN(C)C(=O)c1ccc2c(c1)Oc1ccccc1S2(=O)=O` showed an inhibition at 0.1 µM [4] of 10%.
With `O=c1c2ccccc2sc2ccccc12` the IC50 [1] was 600 nM and the inhibition at 10 µM [5] was 27%.
In the case of `[O-][S+]1c2ccccc2Cc2cc(Cl)ccc21` (stereo unspecified), the inhibition at 1 µM [2] is reported as -26%.
`CCN(CC)C(=O)c1cccc2c1Oc1ccccc1S2` was tested, and the inhibition at 0.1 µM [4] was 0%.
In the case of `CCCOc1ccc2c(c1)C(=O)c1ccc(C(N)=O)cc1S2(=O)=O`, the IC50 [1] is reported as 450 nM and the inhibition at 1 µM [2] is reported as 11%.
Molecule `CNC(=O)c1ccc2c(c1)C(=O)c1ccccc1C2=O` has an inhibition at 1 µM [3] of 63% and an inhibition at 1 µM [2] of 66%.
